Measured values: ChEMBL document CHEMBL3580554, “Design, synthesis, and anticonvulsant activity of new hybrid compounds derived from 2-(2,5-dioxopyrrolidin-1-yl)propanamides and 2-(2,5-dioxopyrrolidin-1-yl)butanamides” (J Med Chem, 2015)

Assays:
Mus musculus [1] = experiment: Anticonvulsant activity in Swiss mouse model of 6 Hz psychomotor seizure mode assessed as protection against seizures at 100 mg/kg, ip dosed 2 hrs before 6 Hz electrical stimulation by 6 Hz test; type: functional
Outline: (§1)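 Mice were dosed i.p. at a fixed 300 or 100 mg/kg (6 Hz: 100 mg/kg only). Protection was then scored against MES, sc PTZ or 6 Hz seizures at pretreatment times of 0.25, 0.5, 1 and 2 h. Groups were four mice, scored as number protected / number tested. This also gives the time course and time of peak effect.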

Rattus norvegicus [2] = organism: Rattus norvegicus; experiment: Inhibition of [3H]BTX binding to sodium channel site 2 in rat cerebral cortex synaptosomes at 1 uM incubated for 60 mins by scintillation counting based radioligand displacement assay; type: subcellular
Outline: (§2)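 Synaptoneurosomal preparations from rat cerebral cortex were used. The read-out was inhibition of specific [3H]BTX binding to the voltage-sensitive sodium channel (site 2), expressed as % inhibition of control specific binding. Compounds were tested at 1, 10, 100 and 500 μM. Inhibition above 50% was taken as significant.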

Mus musculus [3] = experiment: Anticonvulsant activity in ip dosed Swiss mouse assessed as protection against seizures measured at 1 hr of time to peak effect by subcutaneous pentylenetetrazole seizure test; type: functional
Rattus norvegicus [4] = organism: Rattus norvegicus; experiment: Inhibition of [3H]BTX binding to sodium channel site 2 in rat cerebral cortex synaptosomes at 100 uM incubated for 60 mins by scintillation counting based radioligand displacement assay; type: subcellular; outline: as §2
Mus musculus [5] = experiment: Anticonvulsant activity in Swiss mouse assessed as protection against seizures at 100 mg/kg, ip dosed 1 hr before pentylenetetrazole challenge by subcutaneous pentylenetetrazole seizure test; type: functional; outline: as §1
Mus musculus [6] = experiment: Anticonvulsant activity in ip dosed Swiss mouse assessed as protection against seizures measured at 1 hr of time to peak effect by 6 Hz test by 6 Hz psychomotor seizure test; type: functional
Mus musculus [7] = organism: Mus musculus; experiment: Protective index, ratio of neurotoxic TD50 in Swiss mouse by Chimney test to anticonvulsant ED50 in Swiss mouse measured at 1 hr of time to peak effect by maximal electroshock test
Outline: (§3)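 Protective index was calculated as TD50 (chimney test, mouse, i.p.) divided by ED50 from the matching MES, sc PTZ or 6 Hz test, both taken at the time of peak effect.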

Mus musculus [8] = experiment: Anticonvulsant activity in Swiss mouse assessed as protection against seizures at 100 mg/kg, ip dosed 1 hr before initiation of maximal electroconvulsions by maximal electroshock test; type: functional; outline: as §1
Rattus norvegicus [9] = organism: Rattus norvegicus; experiment: Inhibition of [3H]BTX binding to sodium channel site 2 in rat cerebral cortex synaptosomes at 10 uM incubated for 60 mins by scintillation counting based radioligand displacement assay; type: subcellular; outline: as §2
[10] = Toxicity in ip dosed Swiss mouse assessed as induction of motor performance impairment measured within 60 seconds measured at 1 hr of time to peak effect by Chimney test; type: organism-based; details: in vivo
Outline: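 Neurotoxicity (TD50) estimated in mice i.p. by chimney test for motor coordination impairment; protective index calculated as TD50/ED50 for each seizure model.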

Liver microsome = experiment: Drug metabolism in human liver microsomes assessed as metabolite M3 formation at 50 uM in presence of NADPH regeneration system pre-incubated at 37 degC for 5 min and measured 2 hrs after post NADPH system addition by UPLC and LC-MS/MS method; type: ADME
Outline: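 The compound was incubated 2 h with human liver microsomes. Metabolites were detected by full-scan chromatogram and identified by LC/MS from their [M+H]+ molecular masses.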

Mus musculus [11] = experiment: Anticonvulsant activity in Swiss mouse assessed as protection against seizures at 100 mg/kg, ip dosed 0.5 hrs before pentylenetetrazole challenge by subcutaneous pentylenetetrazole seizure test; type: functional; outline: as §1
Mus musculus [12] = experiment: Anticonvulsant activity in Swiss mouse model of 6 Hz psychomotor seizure mode assessed as protection against seizures at 100 mg/kg, ip dosed 0.5 hrs before 6 Hz electrical stimulation by 6 Hz test; type: functional; outline: as §1
Mus musculus [13] = experiment: Anticonvulsant activity in Swiss mouse assessed as protection against seizures at 300 mg/kg, ip dosed 1 hr before pentylenetetrazole challenge by subcutaneous pentylenetetrazole seizure test; type: functional; outline: as §1
Mus musculus [14] = experiment: Protective index, ratio of neurotoxic TD50 in Swiss mouse by Chimney test to anticonvulsant ED50 in Swiss mouse measured at 1 hr of time to peak effect by subcutaneous pentylenetetrazole seizure test; type: functional; outline: as §3
Mus musculus [15] = experiment: Anticonvulsant activity in Swiss mouse assessed as protection against seizures at 300 mg/kg, ip dosed 0.5 hrs before initiation of maximal electroconvulsions by maximal electroshock test; type: functional; outline: as §1
Mus musculus [16] = experiment: Anticonvulsant activity in Swiss mouse assessed as protection against seizures at 300 mg/kg, ip dosed 0.5 hrs before pentylenetetrazole challenge by subcutaneous pentylenetetrazole seizure test; type: functional; outline: as §1
Mus musculus [17] = experiment: Anticonvulsant activity in Swiss mouse assessed as protection against seizures at 300 mg/kg, ip dosed 0.25 hrs before initiation of maximal electroconvulsions by maximal electroshock test; type: functional; outline: as §1
CYP3A4 = CYP3A4 (Homo sapiens, UniProt P08684); experiment: Inhibition of human recombinant CYP3A4 assessed as remaining enzyme activity by measuring conversion of luciferin-PPXE into D-luciferin at 25 uM by luminescence CYP3A4 P450-Glo assay relative to untreated control; type: ADME; details: recombinant CYP3A4, probe luciferin-PPXE, read-out: Activity
Sequence of CYP3A4 (P08684 whole entry): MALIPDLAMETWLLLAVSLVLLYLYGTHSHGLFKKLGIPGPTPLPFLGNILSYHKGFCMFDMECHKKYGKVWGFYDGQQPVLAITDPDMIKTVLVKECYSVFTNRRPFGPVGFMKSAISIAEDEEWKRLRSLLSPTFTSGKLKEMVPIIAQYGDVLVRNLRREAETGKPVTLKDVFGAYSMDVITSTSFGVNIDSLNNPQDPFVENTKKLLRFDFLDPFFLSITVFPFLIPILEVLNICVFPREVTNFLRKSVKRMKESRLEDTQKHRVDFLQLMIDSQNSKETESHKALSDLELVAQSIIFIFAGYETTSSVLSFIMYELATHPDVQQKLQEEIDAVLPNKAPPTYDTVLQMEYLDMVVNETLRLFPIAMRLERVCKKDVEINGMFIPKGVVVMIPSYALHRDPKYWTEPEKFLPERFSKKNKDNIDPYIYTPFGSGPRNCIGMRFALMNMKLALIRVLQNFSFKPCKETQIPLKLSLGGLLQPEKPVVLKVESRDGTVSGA

Mus musculus [18] = experiment: Anticonvulsant activity in Swiss mouse model of 6 Hz psychomotor seizure mode assessed as protection against seizures at 100 mg/kg, ip dosed 0.25 hrs before 6 Hz electrical stimulation by 6 Hz test; type: functional; outline: as §1
Mus musculus [19] = experiment: Anticonvulsant activity in Swiss mouse assessed as protection against seizures at 100 mg/kg, ip dosed 0.25 hrs before pentylenetetrazole challenge by subcutaneous pentylenetetrazole seizure test; type: functional; outline: as §1
[20] = Toxicity in ip dosed Swiss mouse assessed as induction of motor performance impairment measured within 60 seconds measured at 0.5 hrs of time to peak effect by Chimney test; type: organism-based; details: in vivo
Outline: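 Neurotoxicity was measured i.p. in mice by the chimney test for motor impairment. It was given as the median neurotoxic dose (TD50, mg/kg) at the time of peak effect.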

Mus musculus [21] = experiment: Anticonvulsant activity in Swiss mouse assessed as protection against seizures at 100 mg/kg, ip dosed 0.25 hrs before initiation of maximal electroconvulsions by maximal electroshock test; type: functional; outline: as §1
Mus musculus [22] = organism: Mus musculus; experiment: Protective index, ratio of neurotoxic TD50 in Swiss mouse by Chimney test to anticonvulsant ED50 in Swiss mouse measured at 0.5 hrs of time to peak effect by 6 Hz test by 6 Hz psychomotor seizure test; type: functional; outline: as §3
Mus musculus [23] = experiment: Anticonvulsant activity in ip dosed Swiss mouse assessed as protection against seizures measured at 0.5 hrs of time to peak effect by 6 Hz test by 6 Hz psychomotor seizure test; type: functional
Outline: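 Median effective doses (ED50, mg/kg) were determined i.p. in mice at the time of peak effect in the MES, sc PTZ or 6 Hz tests. Only compounds giving at least 50% protection at 100 mg/kg in that test were taken forward.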

Mus musculus [24] = experiment: Anticonvulsant activity in Swiss mouse assessed as protection against seizures at 300 mg/kg, ip dosed 1 hr before initiation of maximal electroconvulsions by maximal electroshock test; type: functional; outline: as §1
Mus musculus [25] = experiment: Anticonvulsant activity in Swiss mouse assessed as protection against seizures at 300 mg/kg, ip dosed 2 hrs before pentylenetetrazole challenge by subcutaneous pentylenetetrazole seizure test; type: functional; outline: as §1
Mus musculus [26] = experiment: Anticonvulsant activity in Swiss mouse assessed as protection against seizures at 100 mg/kg, ip dosed 0.5 hrs before initiation of maximal electroconvulsions by maximal electroshock test; type: functional; outline: as §1

Compound: CC(C(=O)N1CCN(c2cccc(C(F)(F)F)c2)CC1)N1C(=O)CCC1=O (racemic)
- Activity (Mus musculus [1]): 100%
- inhibition (Rattus norvegicus [2]): 3.5%
- ED50 (Mus musculus [3]): 88.7 mg/kg
- inhibition (Rattus norvegicus [4]): 37.4%
- Activity (Mus musculus [5]): 75%
- ED50 (Mus musculus [6]): 35 mg/kg
- Ratio TD50/ED50 (Mus musculus [7]): 9.68
- Activity (Mus musculus [8]): 50%
- inhibition (Rattus norvegicus [9]): 12.2%
- TD50 at 1 h [10]: 824 mg/kg
- Drug metabolism (Liver microsome): metabolite_detected
- Activity (Mus musculus [11]): 100%
- Activity (Mus musculus [12]): 100%
- Activity (Mus musculus [13]): 100%
- Ratio TD50/ED50 (Mus musculus [14]): 9.28
- Activity (Mus musculus [15]): 100%
- Activity (Mus musculus [16]): 100%
- Activity (Mus musculus [17]): 75%
- activity at 25 µM (CYP3A4): 68.4%
- Activity (Mus musculus [18]): 75%
- Activity (Mus musculus [19]): 50%
- TD50 at 0.5 h [20]: > 1500 mg/kg
- Activity (Mus musculus [21]): 50%
- Ratio TD50/ED50 (Mus musculus [22]): >71.43
- ED50 (Mus musculus [23]): 21 mg/kg
- Activity (Mus musculus [24]): 100%
- Activity (Mus musculus [25]): 100%
- Activity (Mus musculus [26]): 75%
